The source made the active and inactive calls. The rule behind the calls is not given here.
Experiments:
Cortical neurone [1] = assay: Induction of dendritogenesis in Sprague-Dawley rat cortical neurons assessed as dendritic arbor complexity at 10 uM after 1 hr supplemented with fresh neurobasal medium measured after 71 hrs by Alexa Fluor 488 dye based imaging analysis; assay type: functional, cell-based
How it was run: (§1)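 Cortical neurons from timed-pregnant Sprague Dawley rats, about 15,000 cells/well in B27 Neurobasal. On DIV3, dosed 1 h at 0.1% DMSO (10 μM standard; 10 pM–10 μM in concentration-response runs), then medium replaced and grown 71 h. PFA-fixed, MAP2 immunostained with Alexa Fluor 488 secondary, 20x imaging. Blinded Sholl analysis, Nmax = maximum crossings; ≥6 wells over 2 plates from independent dams.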

Danio rerio = organism: Danio rerio; assay: Induction of acute behavioural changes in wild type zebrafish Singapore at 7 days post-fertilization stage after 1 hr by imaging analysis; assay type: functional
How it was run: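 Wild-type Singapore larvae at 7 dpf, 8 per well in 300 μL egg water, rested 1 h at RT. DMSO stocks added (0.4% DMSO), then 1 h RT incubation. After 5 min dark acclimation, a 17-min acoustic/visual stimulus battery was run under IR video. Locomotion was taken as changed pixels. Random-forest out-of-bag accuracy versus vehicle wells was used, n = 21 wells.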

Mus musculus [2] = assay: Induction of head-twitch response in C57BL/6J mouse assessed as reduction in hallucinogenic potential at 1 to 50 mg/kg, iv measured after 20 mins; assay type: functional, organism-based
Cortical neurone [3] = assay: Induction of dendritogenesis in Sprague-Dawley rat cortical neurons assessed as increase in dendritic arbor complex at 1 nM after 1 hr supplemented with fresh neurobasal medium measured after 71 hrs by Alexa Fluor 488 dye based imaging analysis; assay type: functional, cell-based; how it was run: as §1
Mus musculus [4] = assay: Induction of head-twitch response in iv dosed C57BL/6J mouse assessed as reduction in hallucinogenic potential measured after 20 mins; assay type: functional, organism-based
[5] = molecular target: 5-hydroxytryptamine receptor 2A (Rattus norvegicus) (UniProt P14842); conditions: Sprague-Dawley, 1 uM
Sequence of 5-hydroxytryptamine receptor 2A (Rattus norvegicus) (P14842 whole entry): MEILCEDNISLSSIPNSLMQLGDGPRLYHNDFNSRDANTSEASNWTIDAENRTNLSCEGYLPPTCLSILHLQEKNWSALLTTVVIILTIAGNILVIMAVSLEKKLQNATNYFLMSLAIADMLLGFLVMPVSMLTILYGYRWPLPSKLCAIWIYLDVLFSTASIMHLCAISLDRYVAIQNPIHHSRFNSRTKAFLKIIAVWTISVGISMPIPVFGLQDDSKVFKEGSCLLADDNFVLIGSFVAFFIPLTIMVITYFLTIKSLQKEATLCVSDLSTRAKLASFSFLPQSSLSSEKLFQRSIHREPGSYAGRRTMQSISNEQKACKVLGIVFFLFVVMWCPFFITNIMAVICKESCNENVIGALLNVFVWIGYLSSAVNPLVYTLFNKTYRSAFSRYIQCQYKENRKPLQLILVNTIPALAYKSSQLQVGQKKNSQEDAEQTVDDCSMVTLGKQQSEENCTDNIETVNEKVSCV

Row | SMILES | Activity (Cortical neurone [1]) | other results
1 | COc1cccc2c1ccn2CCN(C)C | inactive | –
2 | CN(C)CCn1cnc2ccccc21 | Active | –
3 | CN(C)CCn1ccc2ccc(OCc3ccccc3)cc21 | Active | –
4 | CN(C)C(=O)Cn1ccc2ccccc21 | inactive | –
5 | CN(C)CCn1c2ccccc2c2ccccc21 | Active | –
6 | COc1ccc2c(ccn2CCN(C)C)c1.O=C(O)/C=C/C(=O)O | Active | Activity (Danio rerio): Dose-dependent effect; ECmax (Danio rerio): 200 µM; Activity (Mus musculus [2]): inactive
7 | CN(C)CCc1c[nH]c2ccccc12 | Active | Activity (Cortical neurone [3]): Active
8 | COc1ccc2[nH]cc(CCN(C)C)c2c1 [MEBUFOTENIN] | – | Activity (Cortical neurone [3]): Active; Activity (Danio rerio): Dose-dependent effect; ECmax (Danio rerio): 200 µM; Activity (Mus musculus [4]): Dose-dependent effect; inhibition [5]: Active
9 | CNC1(c2ccccc2Cl)CCCCC1=O (stereo unspecified) | – | Activity (Cortical neurone [3]): Active
10 | CN(C)CCn1ccc2cccc(F)c21 | Active | –
11 | CN(C)CCn1ccc2c(OCc3ccccc3)cccc21 | inactive | –
12 | CN(C)CCn1ccc2cc(OCc3ccccc3)ccc21 | Active | –
13 | CN(C)CCn1ccc2cc(F)ccc21 | Active | –
14 | CN(C)CCn1ccc2ccc(F)cc21 | Active | –
15 | CN(C)CCc1cn(C)c2ccccc12 | Active | –
16 | COc1ccc2ccn(CCN(C)C)c2c1 | Active | Activity (Danio rerio): Dose-dependent effect; ECmax (Danio rerio): 200 µM; Activity (Mus musculus [2]): Active
17 | CN(C)CCn1cccc1 | Active | –
18 | CN(C)CCn1ccc2c(F)cccc21 | inactive | –
19 | COc1cccc2ccn(CCN(C)C)c12 | Active | –
20 | CC(C)CCn1ccc2ccccc21 | inactive | –
21 | CN(C)CCn1ccc2cccc(OCc3ccccc3)c21 | Active | –
22 | CN(C)CCn1ccc2ccccc21 | Active | –
23 | COc1ccc2c(CCN(C)C)c[nH]c2c1 | – | Activity (Danio rerio): Dose-dependent effect; ECmax (Danio rerio): 200 µM; Activity (Mus musculus [2]): inactive

— ChEMBL document CHEMBL4376893, “Identification of Psychoplastogenic N,N-Dimethylaminoisotryptamine (isoDMT) Analogues through Structure-Activity Relationship Studies” (2020)
